Hits are enriched below; roughly 3.8% of the tested compounds scored in any of these assays.
CHO parental Ca: counter-screen for OX1R antagonists: effect in parental CHO cells; parental CHO-K1, ATP-induced calcium, Fluo-8 fluorescence; inhibition, % at 5.6 µM; 330,000 tested, 0.63% active; AID 463079;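 active means inhibition above that plate's mean sample inhibition plus 3 SD, cut at about 26% in these data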;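 further: 0% = ATP-challenged DMSO wells and 100% = DMSO wells without ATP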
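Measured by: calcium-sensitive Fluo-8 fluorescence / Test system: CHO parental line / Controls: ATP-challenged DMSO wells low, unchallenged DMSO wells high / Measure: % inhibition / Compound: single nominal dose of 5.6 µM per compound / Replicates: single well per compound, no replicates / Reagent: ATP as calcium-mobilizing challenge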
MPTP block: permeability transition pore inhibition; 360,000 tested, 1.4% active; AID 602449; isolated mouse mitochondria, Ca2+ swelling absorbance, 30 min; inhibition, % at 10 µM;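 active means inhibition of 50% or more, scaled per plate between neutral and stimulator controls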;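 further: 0% = DMSO wells given calcium and 100% = 1 mM EGTA wells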
GPR7 antagonist: blocks human GPR7 receptor signaling | P48145 | GPR7-expressing cells, fluorescence antagonist assay | inhibition, % at 4.4 µM | 290,000 tested, 1.1% active; in the data active means inhibition above about 16%, passing the limit was not always enough;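 further: cells stimulated with the agonist NPW; 0% = agonist with vehicle and 100% = vehicle without agonist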
OX1R antag-1: blocks the human orexin 1 receptor. O43613. CHO/OX1R cells, Fluo-8 calcium fluorescence, orexin A. inhibition, % at 5 µM. 330,000 tested, 0.43% active;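 active means inhibition above its plate's threshold, mean inhibition of all tested compounds on the plate plus 3 SD, cut at about 37% in these data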;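 further: 0% = orexin A challenge wells and 100% = SB-334867-A antagonist wells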
Target sequence (O43613 whole entry, looked up): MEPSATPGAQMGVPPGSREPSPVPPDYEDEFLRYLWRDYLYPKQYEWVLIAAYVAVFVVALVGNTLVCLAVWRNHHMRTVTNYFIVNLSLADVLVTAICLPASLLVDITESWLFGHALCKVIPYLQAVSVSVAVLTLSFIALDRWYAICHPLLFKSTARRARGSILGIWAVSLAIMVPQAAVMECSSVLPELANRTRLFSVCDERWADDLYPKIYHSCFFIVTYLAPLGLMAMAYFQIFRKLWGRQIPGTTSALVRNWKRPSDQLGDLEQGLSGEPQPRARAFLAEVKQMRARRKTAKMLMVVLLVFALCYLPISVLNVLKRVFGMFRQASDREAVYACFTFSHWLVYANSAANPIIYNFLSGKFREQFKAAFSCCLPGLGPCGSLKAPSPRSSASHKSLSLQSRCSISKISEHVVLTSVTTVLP
OX1R antag-2: blocks the human orexin 1 receptor; 330,000 tested, 1.8% active; OX1R-expressing cells, FRET antagonist read-out; O43613; AID 485270; inhibition, % at 6.6 µM; in the data active means inhibition mostly above about 38%, no sharp cut-off; inactive means mostly below about 40%;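 further: 0% = agonist challenge alone and 100% = reference antagonist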
MPTP counter: membrane potential counter-screen of mitochondrial pore inhibitors; shares compounds with MPTP block; isolated mitochondria, Rhodamine 123 fluorescence; inhibition, % at 10 µM; 5,000 tested, 78% active; in the data active means inhibition above about 22%;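 further: 0% = DMSO vehicle and 100% = positive control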
MPTP swell DR: dose response confirmation of mitochondrial permeability transition pore inhibitors; shares compounds with MPTP block; isolated mitochondria swelling, absorbance; IC50, µM; 780 tested, 58% active; AID 651561; in the data active means IC50 below about 20 µM
MPTP counter DR: active in counter-screen for permeability transition pore inhibitors; shares compounds with MPTP block; isolated mitochondria counterscreen, fluorescence read-out; IC50, µM; 780 tested, 49% active; in the data active means IC50 below about 80 µM
Starred values were filed as active, the others as inactive; i = inactive; . = not tested or not shown.

SMILES	CHO parental Ca	MPTP block	GPR7 antagonist	OX1R antag-1	OX1R antag-2	MPTP counter	others
Cc1[nH]c2ccccc2c1/C=N/NC(=O)c1ccccc1	-15.4	-0.2	-4.6	-8.3	7.9	.
CC1(C)CC(=O)C(C2C3=C(CC(C)(C)CC3=O)Oc3c(Br)cc(Br)cc32)=C(O)C1 (configuration not stated)	-13.3	82.0*	2.3	-24.3	7.8	94.7*
O=C(COC(=O)c1ncc(Cl)c(Cl)c1Cl)NC1CCCCCC1	-5.7	-0.4	.	-17.7	17.2	.
O=C(NCCNC(=O)Nc1ccc(Cl)cc1)Nc1ccc(Cl)cc1	.	3.6	.	.	.	.
Cc1noc(C)c1COc1ccccc1C(=O)N(C)Cc1ccc(F)cc1	.	-2.3	.	.	.	.
CCCCN(C)C(=O)c1sc(=O)n(Cc2ccccc2C#N)c1C	.	-2.0	.	.	.	.
O=C(CN1C(=O)/C(=C\c2cccc(Cl)c2)Oc2ccccc21)N1CCN(c2ccccn2)CC1	-22.8	.	-14.1	-22.6	44.6	.
COc1ccc(/C(N)=N/OC(=O)CC2CCCCC2)cc1	2.4	0.3	-18.5	-8.7	37.4	.
O=C(c1ccc(N2CCCCC2)c([N+](=O)[O-])c1)N1CCN(c2ccccn2)CC1	-23.1	2.4	-14.5	-18.1	19.8	.
OCCN1CCN(CC/C=C2/c3ccccc3Sc3ccc(C(F)(F)F)cc32)CC1	-4.2	90.7*	.	-8.5	4.3	-12.7
CCOC(=O)[C@]12CCCC=C1N(Cc1ccco1)C(=O)[C@H](CC(=O)NCCCOC)C2	.	1.2	.	.	.	.
Cc1cc(C)cc(NC(=O)c2cccnc2)c1	.	1.1	-10.7	.	.	.
COc1ccc(NC(=O)Nc2cc(C)cc(C)c2)cn1	-11.7	18.6	-1.7	-22.5	8.7	.
CSCCC(NC(=O)c1ccc([N+](=O)[O-])cc1Cl)C(=O)OCC(=O)NC1CCCC(C)C1C (configuration not stated)	-22.2	7.5	3.3	-9.8	17.2	.
Cc1cc(C)cc(CC(Cc2nc3ccccc3[nH]2)c2nc3ccccc3[nH]2)c1 (configuration not stated)	20.2	96.3*	-12.9	15.0	18.4	108.4*
CCc1cccc2c(/C=N/NC(=O)c3cccc(S(=O)(=O)Nc4ccccc4Cl)c3)c[nH]c12	-0.2	-3.2	-7.1	-7.4	20.5	.
COc1ccccc1NC(=O)c1nnn(Cc2ccccc2)c1NC(=O)C(F)(F)F	-0.2	73.7*	25.4	-15.3	12.0	73.2*
COc1ccc(CNc2ncnc3c2[nH]c2ccccc23)cc1	24.1	90.8*	15.2	25.6	51.7*	90.9*
CC(=O)c1cccc(NC(=O)Nc2csc3c2CCCC3)c1	-8.5	80.2*	-8.4	5.8	56.5	93.9*
NC(=O)C12C(=O)NC(=O)C1(C(=O)O)C21CCCC1 (configuration not stated)	.	0.7	.	.	.	.
Cc1cccc(C)c1NC(=O)C(c1ccc(C#N)cc1)n1c(=O)c(-c2cc3ccccc3[nH]2)nc2ccccc21 (configuration not stated)	.	3.1	.	.	.	.
COc1ccc(N2CCC(CNC(=O)Nc3ccc(Cl)cc3)C2)cc1 (configuration not stated)	15.4	90.7*	-8.7	2.3	10.0	74.6*
CCO[C@H]1OC(C(=O)N2CCCCCCC2)=C[C@@H](c2ccccc2)[C@@H]1CCCO	-17.3	-0.3	-9.8	-38.4	31.0	.
Cc1cc(C)n2nc(SCC(=O)c3cc(C)n(-c4cc(C)on4)c3C)nc2n1	26.4	80.6*	-6.6	0.8	2.6	61.8*
CC(C)(CNC(=S)NCCc1ccccc1)CNC(=S)NCCc1ccccc1	.	80.3*	14.6	.	.	85.4*
SMILES	CHO parental Ca	MPTP block	GPR7 antagonist	OX1R antag-1	OX1R antag-2	MPTP counter	others
CNC(=O)c1c(NC(=O)CCS(=O)(=O)c2ccc(C)cc2)sc2c1CCN(C(=O)OC)C2	-24.7	0.6	.	-27.5	10.5	.
Cc1ccc(COn2c(-c3ccc(Cl)cc3)nc3ccc([N+](=O)[O-])cc32)cc1	-7.2	88.2*	2.2	-0.9	12.5	83.9*
C=CCNCCOCCOc1ccc(Cl)cc1C(C)(C)C	-6.3	92.1*	4.9	-16.4	7.7	-9.4	MPTP swell DR=11.4*;MPTP counter DR=>80
N#C/C(=C\c1ccc(-c2ccccc2Cl)o1)C(=O)Nc1nc2ccccc2s1	-3.0	73.7*	3.3	-7.7	12.0	43.3*
CC1=NN(c2ccc(Cl)cc2)C(=O)C1C(c1cccc(O)c1)c1c(C)[nH]n(-c2ccc(Cl)cc2)c1=O (configuration not stated)	0.8	100.9*	-0.9	11.5	22.1	20.4*
O=C(NNc1nc2ccc(F)cc2s1)c1cccc(F)c1	9.7	92.2*	-7.9	1.8	4.5	75.6*
Cc1sc(NC(=O)CN2CCCC2)nc1-c1ccc2c(c1)CCN2C(=O)c1cccc(F)c1	5.1	58.7*	3.5	-24.3	23.9	-15.1	MPTP swell DR=i;MPTP counter DR=35*
CC1CC(C)CN(S(=O)(=O)c2cccc(C(=O)N3CCN(c4ccc(F)cc4)CC3)c2)C1 (configuration not stated)	-41.5	-2.8	.	-11.5	6.3	.
NC(=O)[C@H]1CC2(CC(c3cccc(NC(=O)COc4ccc(Cl)cc4)c3)=NO2)CN1C(=O)C(c1ccccc1)c1ccccc1 (some centres not stated)	-2.4	-3.4	.	8.4	0.8	.
CCN1CCN(C(=O)/C=C/c2ccc(F)cc2)CC1	-6.2	1.3	.	-22.5	7.4	.
c1ccc(CN2CCC3(CC2)Nc2ccccc2S3)cc1	-25.4	-0.2	-5.7	3.1	2.4	.
Cc1nc2ccccc2n1C1CC(=O)N(Cc2ccccc2)C1=O (configuration not stated)	25.5	64.8*	-2.7	8.2	20.2	57.7*
Cc1ccc2nc(N/C(=N/S(=O)(=O)c3ccc(F)cc3F)c3ccccc3)sc2c1	-13.7	50.1*	-11.9	-36.8	34.0	69.3*
C=C(C)CSc1cc(C)c(C#N)c2nc3ccccc3n12	-9.8	53.9*	-6.9	-36.9	11.5	56.4*
CC(C)c1ccc(NC(=O)C2Cc3c(-c4ccco4)ccnc3O2)cc1 (configuration not stated)	.	-0.8	.	.	.	.
O=C(Cc1ccc(Cl)cc1Cl)Nc1ccc(OC(F)F)c(Cl)c1	-8.1	73.8*	-1.9	-10.4	18.1	84.4*
c1ccc2oc(NC3=NCN(C4CCCCC4)CN3)nc2c1	-7.3	-1.8	-12.3	-7.2	-2.0	.
O=C(CCNC(=O)c1ccc([N+](=O)[O-])cc1)Nc1nccs1	9.5	0.2	-2.3	-3.9	13.9	.
CC(=O)NC1C(=O)N=C(SC(C)C(=O)Nc2cccc(Cl)c2)NC1=O (configuration not stated)	9.9	-0.8	-0.3	-1.7	18.7	.
COc1ccc(C(C)=O)cc1COC(=O)C(CO)NS(=O)(=O)c1ccc(Br)cc1 (configuration not stated)	-11.3	-2.1	-9.7	-23.6	8.7	.
OC(c1cc(C(F)(F)F)nc2c(C(F)(F)F)cccc12)C1CCCCN1 (configuration not stated)	4.0	91.9*	.	-4.9	0.7	-22.8
O=C(N/N=C/c1ccc(OCc2ccc(F)cc2)cc1)c1ccccc1	3.5	-0.1	-1.8	-0.1	26.3	.
CCN(CC)C(=O)c1ccc(COc2ccc(Cl)c(C)c2)o1	44.2*	91.3*	3.0	-12.6	19.0	85.2*
O=C(c1ccc(OC2CCN(CCO)CC2)cc1)N1CCCC1	5.3	0.6	-0.3	8.6	15.8	.
